Activity and Dose data for 13 compounds are collected here from ChEMBL document CHEMBL1123164, “Analogues of poison ivy urushiol. Synthesis and biological activity of disubstituted n-alkylbenzenes” (1986).

SMILES strings stand for the structures.

Common to all, as to format: functional
In experiment [1] the test system is Cavia porcellus. Put plainly: Skin test reactivity (intensity of erythema and edema) was measured in guinea pig sensitized to poison ivy urushiol by Draize method. The method, boiled down:
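Urushiol-sensitized guinea pigs (1 mg in 0.15 mL acetone, dorsal neck) received eliciting doses in acetone on abdominal skin. Erythema and edema were scored 0–4 by Draize at 24, 48 and 72 h and averaged per group. Irritancy was tested with similar doses on nonsensitized animals.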

For experiment [2], the species on record is Cavia porcellus. Put plainly: The dose which shows the cross-reactivity with guinea pig sensitized to poison ivy urushiol. The method in brief:
(§1)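 Guinea pigs sensitized topically with 1 mg purified poison ivy urushiol in 0.15 mL acetone on dorsal neck skin (about 10 cm2). Sensitivity was checked with 2 μg PDC in acetone on shaven abdominal skin. Test compounds (10 and 30 μg in acetone) went on abdominal sites. Animals counted positive for erythema/edema at 24, 48 and 72 h, alongside urushiol controls.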

Experiment [3] is filed under the species Cavia porcellus. Kind of experiment: Allergenic cross-reactivity was expressed as number of guinea pig with a positive skin reaction versus number tested upon sensitizing them to poison ivy urushiol; 7/7. The method in brief: as §1
The species named for experiment [4] is Cavia porcellus. Put plainly: Allergenic cross-reactivity was expressed as number of guinea pig with a positive skin reaction versus number tested upon sensitizing them to poison ivy urushiol; 0/7. The method, boiled down:
as §1

The species entered for experiment [5] is Cavia porcellus. Kind of experiment: Allergenic cross-reactivity was expressed as number of guinea pig with a positive skin reaction versus number tested upon sensitizing them to poison ivy urushiol; 0/15. The method in brief: as §1
The species named for experiment [6] is Cavia porcellus. Kind of experiment: Allergenic cross-reactivity was expressed as number of guinea pig with a positive skin reaction versus number tested upon sensitizing them to poison ivy urushiol; 2/9. The method, boiled down: as §1
The species named for experiment [7] is Cavia porcellus. Kind of experiment: Allergenic cross-reactivity was expressed as number of guinea pig with a positive skin reaction versus number tested upon sensitizing them to poison ivy urushiol; 0/8. The method in brief: as §1
The species named for experiment [8] is Cavia porcellus. Put plainly: Allergenic cross-reactivity was expressed as number of guinea pig with a positive skin reaction versus number tested upon sensitizing them to poison ivy urushiol; 5/9. The method in brief: as §1

On to `CCCCCCCCCCCCCCCc1cccc(O)c1N`, for which the results for the Activity in the experiment on Cavia porcellus [1] and in the experiment filed under Cavia porcellus [3] were 2.9 and 7, respectively. For the same compound, in the experiment filed under Cavia porcellus [2], the Dose turned out to be 10 µg.

As to `CCCCCCCCCCCCCc1cccc(O)c1NS(C)(=O)=O`, the Activity in the experiment with Cavia porcellus [1] and in the experiment listed under Cavia porcellus [4] was 0 throughout. For the same compound, in the experiment filed under Cavia porcellus [2], the Dose worked out at 10 µg.

With `CCCCCCCCCCCCCCCCCc1cccc(O)c1N`, the Activity was found to be 2.9 with Cavia porcellus [1] and 7 in the experiment listed under Cavia porcellus [3]. Also, the Dose in the experiment filed under Cavia porcellus [2] worked out at 10 µg.

For the compound `CCCCCCCCCCCCCCCc1cccc(O)c1NS(C)(=O)=O`, the Activity with Cavia porcellus [1] and in the experiment filed under Cavia porcellus [4] was 0 each time. The Dose in the experiment listed under Cavia porcellus [2] was 10 µg.

Consider `CCCCCCCCCCCCCCCc1cc(O)ccc1O`, for which the Activity in the experiment on Cavia porcellus [1] and in the experiment filed under Cavia porcellus [5] was 0 each time. For the same compound, the Dose in the experiment filed under Cavia porcellus [2] is 1 µg.

In the case of `CCCCCCCCCCCCCc1cccc(O)c1N`, the Activity in the experiment with Cavia porcellus [1] amounted to 2.9; in the experiment filed under Cavia porcellus [3] it was 7. Also, the Dose in the experiment filed under Cavia porcellus [2] is 10 µg.

On to `CCCCCCCCCCCCCCCc1ccc(O)c(O)c1`, for which the Activity with Cavia porcellus [1] is on record as 0.1; in the experiment filed under Cavia porcellus [6] it was 2. In addition, the Dose in the experiment listed under Cavia porcellus [2] amounted to 1 µg.

On to `CCCCCCCCCCCCCCCCCc1cccc(O)c1NS(C)(=O)=O`, for which the Activity with Cavia porcellus [1] and in the experiment listed under Cavia porcellus [4] was 0 in each case. In addition, the Dose in the experiment filed under Cavia porcellus [2] amounted to 10 µg.

`CCCCCCCCCCCCCCCc1cccc(N)c1O`: the Activity with Cavia porcellus [1] came to 2.4; in the experiment filed under Cavia porcellus [3] it was 7. For the same compound, the Dose in the experiment filed under Cavia porcellus [2] was 10 µg.

As for `CCCCCCCCCCCCCCCc1cccc(NS(C)(=O)=O)c1O`, the Activity in the experiment on Cavia porcellus [1] and in the experiment listed under Cavia porcellus [4] was 0 each time. The Dose in the experiment listed under Cavia porcellus [2] was 10 µg.

In the case of `CCCCCCCCCCCCCCc1c(O)cccc1O`, the Activity in the experiment on Cavia porcellus [1] and in the experiment filed under Cavia porcellus [7] was 0 in each case. Further, the Dose in the experiment filed under Cavia porcellus [2] was 10 µg.

As to `CCCCCCCCCCCCCCCc1cc(O)cc(O)c1` [CARDOL], the Activity stood at 0.6 in the experiment on Cavia porcellus [1] and 5 in the experiment filed under Cavia porcellus [8]. Also, in the experiment filed under Cavia porcellus [2], the Dose is 30 µg.

As to `CCCCCCCCCCCCCCCc1ccc(O)cc1O`, the Activity in the experiment with Cavia porcellus [1] and in the experiment filed under Cavia porcellus [5] was 0 throughout. The Dose in the experiment listed under Cavia porcellus [2] is 30 µg.
